Measurements published in ChEMBL document CHEMBL1156517, “Targeting thyroid hormone receptor-beta agonists to the liver reduces cholesterol and triglycerides and improves the therapeutic index” (Proc Natl Acad Sci U S A, 2007).
Calls of active or inactive are those of the source. The calls are words filed in the database; no cut-off is given here.

How the values were obtained:
Rattus norvegicus [1] = test: Effect on LDLR mRNA expression in po dosed Sprague-Dawley rat liver; type: functional, organism-based; conditions: TDE = time-dependent effect
Rattus norvegicus [2] = organism: Rattus norvegicus; test: Reduction in plasma cholesterol level in cholesterol fed Sprague-Dawley rat; type: functional
Rattus norvegicus [3] = test: Toxic cardiac effect on Sprague-Dawley rat assessed as increase in systolic aortic pressure at >= 0.065 mg/kg/day, po for 7 days; type: toxicity, organism-based; parameters: route oral; conditions: in vivo, 168 h
Outline: (§1)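 Male SD rats (n = 6 per group) dosed daily by oral gavage for 7 days; vehicle group included. On day 7, rats anesthetized with isoflurane; catheter-tip transducer inserted into left ventricle via right carotid artery. LV pressure, LV dP/dt and heart rate (lead I ECG) recorded digitally. Systolic/diastolic aortic pressure taken by retracting catheter into proximal aorta.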

Mus musculus [4] = test: Decrease in cholesterol level in wild-type C57BL/6 mouse at 5 mg/kg/day once daily for 7 days; type: functional, organism-based
Rattus norvegicus [5] = test: Effect on type 1 iodothyronine deiodinase mRNA expression in po dosed Sprague-Dawley rat thyroid gland; type: functional, organism-based; conditions: TDE = time-dependent effect
Outline: (§2)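 Killed 3, 8 and 24 h post-dose under 2.5% isoflurane. Pituitary and thyroid snap-frozen; liver, heart, soleus, spleen and kidney freeze-clamped. mRNA by quantitative real-time PCR, expressed as fold-change vs vehicle.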

Rattus norvegicus [6] = test: Effect on malic enzyme mRNA expression in po dosed Sprague-Dawley rat liver; type: functional, organism-based; conditions: TDE = time-dependent effect; outline: as §2
Rattus norvegicus [7] = test: Effect on UCP3 mRNA expression in po dosed Sprague-Dawley rat muscle; type: functional, organism-based; conditions: Muscle tissue, TDE = time-dependent effect
Rattus norvegicus [8] = test: Toxicity in Sprague-Dawley rat assessed as suppression of thyroid hormone axis measured by decrease in serum TSH level at 300 mg/kg/day, po for 7 days relative to control; type: organism-based; parameters: route oral; conditions: in vivo, 168 h
Rattus norvegicus [9] = test: Effect on MHCbeta mRNA expression in po dosed Sprague-Dawley rat heart; type: functional, organism-based; conditions: TDE = time-dependent effect
Mus musculus [10] = test: Decrease in cholesterol level in wild-type C57BL/6 mouse at 0.5 mg/kg/day once daily for 7 days; type: functional, organism-based
Mus musculus [11] = test: Effect on hepatic LDLR mRNA level in wild-type C57BL/6 mouse at 0.5 mg/kg/day once daily for 7 days; type: functional
Rattus norvegicus [12] = test: Toxicity in Sprague-Dawley rat assessed as suppression of thyroid hormone axis measured by decrease in TSH-beta mRNA level at 300 mg/kg/day, po for 7 days relative to control; type: organism-based; parameters: route oral; conditions: in vivo, 168 h
Rattus norvegicus [13] = test: Toxicity in Sprague-Dawley rat assessed as suppression of thyroid hormone axis measured by decrease in serum TSH level at 1000 mg/kg/day, po for 7 days relative to control; type: organism-based; parameters: route oral; conditions: in vivo, 168 h
Rattus norvegicus [14] = test: Toxic cardiac effect on Sprague-Dawley rat assessed as increase in first derivative of left ventricular pressure at >= 0.065 mg/kg/day, po for 7 days; type: toxicity, organism-based, Heart left ventricle; parameters: route oral; conditions: in vivo, 168 h; outline: as §1
Rattus norvegicus [15] = test: Toxicity in Sprague-Dawley rat assessed as suppression of thyroid hormone axis measured by decrease in total 3,5,3',5'-tetraiodo-L-thyronine level at 30 mg/kg/day, po for 7 days; type: organism-based; parameters: route oral; conditions: in vivo, 168 h
Rattus norvegicus [16] = test: Effect on type 1 iodothyronine deiodinase mRNA expression in po dosed Sprague-Dawley rat heart; type: functional, organism-based; conditions: TDE = time-dependent effect; outline: as §2
Rattus norvegicus [17] = test: Effect on body weight in Sprague-Dawley rat at 650 ug/kg/day, sc after 8 days; type: functional
Rattus norvegicus [18] = test: Effect on TSH-beta mRNA expression in po dosed Sprague-Dawley rat pituitary gland; type: functional, organism-based; conditions: TDE = time-dependent effect
Rattus norvegicus [19] = test: Toxicity in Sprague-Dawley rat assessed as suppression of thyroid hormone axis measured by decrease in total […]-L-thyronine level at 1000 mg/kg/day, po for 7 days; type: organism-based; parameters: route oral; conditions: in vivo, 168 h
Rattus norvegicus [20] = test: Effect on plasma insulin level in Sprague-Dawley rat at 650 ug/kg/day, sc after 8 days; type: functional
Rattus norvegicus [21] = test: Toxicity in Sprague-Dawley rat assessed as suppression of thyroid hormone axis measured by decrease in total 3,5,3',5'-tetraiodo-L-thyronine level at 300 mg/kg/day, po for 7 days; type: organism-based; parameters: route oral; conditions: in vivo, 168 h
Rattus norvegicus [22] = test: Effect on food intake in Sprague-Dawley rat at 650 ug/kg/day, sc after 8 days; type: functional
Mus musculus [23] = test: Effect on hepatic LDLR mRNA level in LDLR deficient C57BL/6 mouse at 0.5 mg/kg/day once daily for 7 days; type: functional
Mus musculus [24] = test: Decrease in cholesterol level in LDLR deficient C57BL/6 mouse at 5 mg/kg/day once daily for 7 days; type: functional, organism-based
Rattus norvegicus [25] = test: Toxicity in Sprague-Dawley rat assessed as suppression of thyroid hormone axis measured by decrease in total […]-L-thyronine level at 3 mg/kg/day, po for 7 days; type: organism-based; parameters: route oral; conditions: in vivo, 168 h
Rattus norvegicus [26] = test: Toxicity in Sprague-Dawley rat assessed as suppression of thyroid hormone axis measured by decrease in total 3,5,3',5'-tetraiodo-L-thyronine level at 3 mg/kg/day, po for 7 days; type: organism-based; parameters: route oral; conditions: in vivo, 168 h
Rattus norvegicus [27] = test: Toxicity in Sprague-Dawley rat assessed as suppression of thyroid hormone axis measured by decrease in serum TSH level at 30 mg/kg/day, po for 7 days relative to control; type: organism-based; parameters: route oral; conditions: in vivo, 168 h
Rattus norvegicus [28] = test: Effect on type 1 iodothyronine deiodinase mRNA expression in po dosed Sprague-Dawley rat spleen; type: functional, organism-based; conditions: TDE = time-dependent effect; outline: as §2
Rattus norvegicus [29] = test: Effect on type 1 iodothyronine deiodinase mRNA expression in po dosed Sprague-Dawley rat kidney; type: functional, organism-based; conditions: TDE = time-dependent effect; outline: as §2
Rattus norvegicus [30] = test: Toxicity in Sprague-Dawley rat assessed as suppression of thyroid hormone axis measured by decrease in total 3,5,3',5'-tetraiodo-L-thyronine level at 1000 mg/kg/day, po for 7 days; type: organism-based; parameters: route oral; conditions: in vivo, 168 h
Rattus norvegicus [31] = test: Toxicity in Sprague-Dawley rat assessed as suppression of thyroid hormone axis measured by decrease in TSH-beta mRNA level at 1000 mg/kg/day, po for 7 days relative to control; type: organism-based; parameters: route oral; conditions: in vivo, 168 h
Rattus norvegicus [32] = test: Effect on plasma fatty acid level in Sprague-Dawley rat at 650 ug/kg/day, sc after 8 days; type: functional
Rattus norvegicus [33] = test: Effect on type 1 iodothyronine deiodinase mRNA expression in po dosed Sprague-Dawley rat liver; type: functional, organism-based; conditions: TDE = time-dependent effect; outline: as §2
Rattus norvegicus [34] = test: Toxicity in Sprague-Dawley rat assessed as suppression of thyroid hormone axis measured by decrease in total […]-L-thyronine level at 30 mg/kg/day, po for 7 days; type: organism-based; parameters: route oral; conditions: in vivo, 168 h
Mus musculus [35] = test: Decrease in cholesterol level in LDLR deficient C57BL/6 mouse at 0.5 mg/kg/day once daily for 7 days; type: functional, organism-based
Rattus norvegicus [36] = test: Toxicity in Sprague-Dawley rat assessed as suppression of thyroid hormone axis measured by decrease in TSH-beta mRNA level at 30 mg/kg/day, po for 7 days relative to control; type: organism-based; parameters: route oral; conditions: in vivo, 168 h
Rattus norvegicus [37] = test: Effect on type 1 iodothyronine deiodinase mRNA expression in po dosed Sprague-Dawley rat pituitary gland; type: functional, organism-based; conditions: TDE = time-dependent effect; outline: as §2
Rattus norvegicus [38] = test: Toxicity in Sprague-Dawley rat assessed as suppression of thyroid hormone axis measured by decrease in TSH-beta mRNA level at 3 mg/kg/day, po for 7 days relative to control; type: organism-based; parameters: route oral; conditions: in vivo, 168 h
Rattus norvegicus [39] = test: Effect on SREBP-1c mRNA expression in po dosed Sprague-Dawley rat liver; type: functional, organism-based; conditions: TDE = time-dependent effect
Rattus norvegicus [40] = test: Toxicity in Sprague-Dawley rat assessed as suppression of thyroid hormone axis measured by decrease in serum TSH level at 3 mg/kg/day, po for 7 days relative to control; type: organism-based; parameters: route oral; conditions: in vivo, 168 h
Rattus norvegicus [41] = test: Effect on fasting blood glucose level in Sprague-Dawley rat at 650 ug/kg/day, sc after 8 days by oral glucose tolerance test; type: functional
Rattus norvegicus [42] = test: Toxic cardiac effect on Sprague-Dawley rat assessed as increase in heart rate at >= 0.065 mg/kg/day, po for 7 days; type: toxicity, organism-based; parameters: route oral; conditions: in vivo, 168 h; outline: as §1
Rattus norvegicus [43] = test: Toxicity in Sprague-Dawley rat assessed as suppression of thyroid hormone axis measured by decrease in total […]-L-thyronine level at 300 mg/kg/day, po for 7 days; type: organism-based; parameters: route oral; conditions: in vivo, 168 h

How did the Activity (Rattus norvegicus [1]) turn out when N[C@@H](Cc1cc(I)c(Oc2ccc(O)c(I)c2)c(I)c1)C(=O)O [LIOTHYRONINE] was run?
Its Activity is “tde”.

And the ED50 (Rattus norvegicus [2])?
Its ED50 is 0.012 mg/kg.

And the Activity (Rattus norvegicus [3])?
Its Activity is “Active”.

And the Activity (Mus musculus [4])?
Its Activity is “Active”.

And the Activity (Rattus norvegicus [5])?
The Activity was “tde”.

What about the Activity (Rattus norvegicus [6]) of the same compound?
Its Activity is “tde”.

What about the Activity (Rattus norvegicus [7]) of the same compound?
Its Activity is “tde”.

What about the Activity (Rattus norvegicus [8]) of the same compound?
Its Activity is 0.0031.

What about the Activity (Rattus norvegicus [9]) of the same compound?
The Activity was “tde”.

What about the Activity (Mus musculus [10]) of the same compound?
The Activity was “Active”.

And the Activity (Mus musculus [11])?
Its Activity is -42.4%.

What about the Activity (Rattus norvegicus [12]) of the same compound?
The Activity was 0.0978.

What about the Activity (Rattus norvegicus [13]) of the same compound?
The Activity was 0.001365.

And the Activity (Rattus norvegicus [14])?
Its Activity is “Active”.

And the Activity (Rattus norvegicus [15])?
The Activity was 4.2 ng/mL.

And the Activity (Rattus norvegicus [16])?
The Activity was “tde”.

And the Activity (Rattus norvegicus [17])?
Its Activity is 4.3 g.

What about the Activity (Rattus norvegicus [18]) of the same compound?
The Activity was “tde”.

And the Activity (Rattus norvegicus [19])?
The Activity was 16.45 ng/mL.

And the Activity (Rattus norvegicus [20])?
Its Activity is 0.334 ng/mL.

What about the Activity (Rattus norvegicus [21]) of the same compound?
The Activity was 1.43 ng/mL.

What about the Activity (Rattus norvegicus [22]) of the same compound?
The Activity was 16.2%.

And the Activity (Mus musculus [23])?
The Activity was 9.5%.

And the Activity (Mus musculus [24])?
Its Activity is “inactive”.

What about the Activity (Rattus norvegicus [25]) of the same compound?
The Activity was 0.49 ng/mL.

And the Activity (Rattus norvegicus [26])?
The Activity was 37.3 ng/mL.

What about the Activity (Rattus norvegicus [27]) of the same compound?
The Activity was 0.0139.

And the Activity (Rattus norvegicus [28])?
Its Activity is “tde”.

And the Activity (Rattus norvegicus [29])?
The Activity was “tde”.

And the Activity (Rattus norvegicus [30])?
Its Activity is 8.4 ng/mL.

And the Activity (Rattus norvegicus [31])?
The Activity was 0.081.

And the Activity (Rattus norvegicus [32])?
The Activity was 0.937 mM.

What about the Activity (Rattus norvegicus [33]) of the same compound?
Its Activity is “tde”.

What about the Activity (Rattus norvegicus [34]) of the same compound?
The Activity was 0.42 ng/mL.

And the Activity (Mus musculus [35])?
The Activity was “inactive”.

And the Activity (Rattus norvegicus [36])?
The Activity was 0.14.

What about the Activity (Rattus norvegicus [37]) of the same compound?
Its Activity is “tde”.

What about the Activity (Rattus norvegicus [38]) of the same compound?
Its Activity is 0.93.

What about the Activity (Rattus norvegicus [39]) of the same compound?
The Activity was “tde”.

And the Activity (Rattus norvegicus [40])?
The Activity was 0.57.

What about the Activity (Rattus norvegicus [41]) of the same compound?
Its Activity is 25 mg/dL.

And the Activity (Rattus norvegicus [42])?
The Activity was “Active”.

What about the Activity (Rattus norvegicus [43]) of the same compound?
Its Activity is 4.06 ng/mL.
